Laboratory results: ChEMBL document CHEMBL3580617, “Discovery of Benzimidazole CYP11B2 Inhibitors with in Vivo Activity in Rhesus Monkeys” (ACS Med Chem Lett, 2015)

Experiments:
[1] = Intrinsic clearance in rhesus monkey liver microsomes at […] incubated for 10 mins before NADPH addition by LC/MS method; format: ADME, Macaca mulatta; conditions: read-out: CLH
[2] = test system: Rattus norvegicus; experiment: Dose normalized AUC in Sprague-Dawley rat at 2 mg/kg, po or 1 mg/kg, iv by LC-MS/MS method; format: ADME, organism-based; conditions: in vivo
Procedure, shortened: (§1)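 In the rat pharmacokinetic study, AUC was normalized for dose (μM·h·kg/mg), plasma clearance was expressed in mL/min/kg, and oral bioavailability was calculated.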

[3] = target: Cytochrome P450 3A4 (Homo sapiens, UniProt P08684); experiment: Inhibition of CYP3A4 (unknown origin); format: ADME
Chain of Cytochrome P450 3A4 (P08684 whole entry): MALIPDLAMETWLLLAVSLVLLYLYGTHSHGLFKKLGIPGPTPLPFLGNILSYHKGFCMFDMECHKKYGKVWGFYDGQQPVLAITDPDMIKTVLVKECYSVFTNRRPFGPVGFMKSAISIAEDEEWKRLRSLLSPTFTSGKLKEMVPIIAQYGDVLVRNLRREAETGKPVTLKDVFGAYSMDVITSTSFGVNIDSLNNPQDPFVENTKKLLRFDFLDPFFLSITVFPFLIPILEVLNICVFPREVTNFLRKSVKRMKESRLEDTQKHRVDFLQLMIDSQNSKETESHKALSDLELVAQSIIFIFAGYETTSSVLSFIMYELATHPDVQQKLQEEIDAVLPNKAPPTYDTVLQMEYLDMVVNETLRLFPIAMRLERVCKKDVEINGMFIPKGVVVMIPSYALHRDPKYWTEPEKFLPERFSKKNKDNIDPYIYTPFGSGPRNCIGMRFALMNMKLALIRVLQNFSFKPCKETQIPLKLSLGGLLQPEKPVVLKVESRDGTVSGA

[4] = target: T1, Steroid 17-alpha-hydroxylase/17,20 lyase (Homo sapiens, UniProt P05093); experiment: Inhibition of human CYP17 expressed in COS7 cells incubated for 1 hr before 17-hydroxypregnenolone substrate addition by EIA method; format: cell-based, COS-7
T1 sequence (P05093 whole entry): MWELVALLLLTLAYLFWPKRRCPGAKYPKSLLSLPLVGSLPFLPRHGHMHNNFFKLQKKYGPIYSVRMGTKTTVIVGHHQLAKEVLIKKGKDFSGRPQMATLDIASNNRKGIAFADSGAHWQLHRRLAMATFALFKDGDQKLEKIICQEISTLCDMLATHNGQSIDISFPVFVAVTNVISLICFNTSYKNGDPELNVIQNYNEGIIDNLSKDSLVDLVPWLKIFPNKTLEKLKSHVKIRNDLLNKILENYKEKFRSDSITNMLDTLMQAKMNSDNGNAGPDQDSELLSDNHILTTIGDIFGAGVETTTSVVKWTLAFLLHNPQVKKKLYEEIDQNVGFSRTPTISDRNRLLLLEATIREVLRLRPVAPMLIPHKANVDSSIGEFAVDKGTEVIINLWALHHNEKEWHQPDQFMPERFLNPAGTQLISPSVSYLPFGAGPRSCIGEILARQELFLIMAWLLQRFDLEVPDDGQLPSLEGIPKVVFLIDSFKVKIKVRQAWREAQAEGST

[5] = Fraction unbound in rhesus monkey plasma at […] incubated for 4 hrs by equilibrium dialysis and LC/MS method; format: ADME, cell-free, Macaca mulatta
[6] = Oral bioavailability in rhesus monkey at 1 mg/kg by LC-MS/MS method; format: ADME, organism-based, Macaca mulatta; conditions: in vivo
[7] = target: T2, Cytochrome P450 11B2, mitochondrial (Rattus norvegicus, UniProt P30099); experiment: Inhibition of rat CYP11B2 expressed in V79 cells incubated for 1 hr before 11-deoxycorticosterone substrate addition by HTRF-based assay; format: cell-based; conditions: v79, 1 h
T2 sequence (P30099 whole entry): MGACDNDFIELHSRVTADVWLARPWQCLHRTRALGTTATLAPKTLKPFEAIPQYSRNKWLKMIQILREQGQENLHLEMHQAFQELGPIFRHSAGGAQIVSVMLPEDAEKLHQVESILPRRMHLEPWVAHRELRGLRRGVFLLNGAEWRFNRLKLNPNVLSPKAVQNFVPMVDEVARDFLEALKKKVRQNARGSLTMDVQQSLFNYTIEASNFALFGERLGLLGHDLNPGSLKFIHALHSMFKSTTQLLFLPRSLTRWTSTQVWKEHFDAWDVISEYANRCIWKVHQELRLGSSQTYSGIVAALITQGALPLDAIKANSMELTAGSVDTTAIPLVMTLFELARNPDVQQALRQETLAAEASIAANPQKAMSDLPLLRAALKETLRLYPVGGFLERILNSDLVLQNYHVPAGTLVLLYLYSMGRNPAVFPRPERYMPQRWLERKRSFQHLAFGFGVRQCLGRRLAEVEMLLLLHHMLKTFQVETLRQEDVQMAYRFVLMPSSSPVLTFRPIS

[8] = target: T3, Aromatase (Homo sapiens, UniProt P11511); experiment: Inhibition of CYP19 (unknown origin) using MFC substrate incubated for 30 mins
T3 sequence (P11511 whole entry): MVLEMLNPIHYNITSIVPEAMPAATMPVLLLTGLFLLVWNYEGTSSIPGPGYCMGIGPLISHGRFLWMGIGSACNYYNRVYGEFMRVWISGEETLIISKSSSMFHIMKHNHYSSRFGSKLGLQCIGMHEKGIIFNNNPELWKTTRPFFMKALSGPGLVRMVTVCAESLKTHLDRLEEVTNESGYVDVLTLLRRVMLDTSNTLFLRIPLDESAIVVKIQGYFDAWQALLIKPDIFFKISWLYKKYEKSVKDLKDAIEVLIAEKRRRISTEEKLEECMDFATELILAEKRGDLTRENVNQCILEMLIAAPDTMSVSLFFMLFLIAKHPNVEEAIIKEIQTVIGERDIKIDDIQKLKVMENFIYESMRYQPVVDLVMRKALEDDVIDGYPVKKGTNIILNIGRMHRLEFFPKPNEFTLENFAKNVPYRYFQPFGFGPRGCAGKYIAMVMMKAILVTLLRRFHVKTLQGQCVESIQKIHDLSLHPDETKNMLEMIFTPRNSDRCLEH

[9] = target: T4, Steroid 21-hydroxylase (Homo sapiens, UniProt P08686); experiment: Inhibition of human CYP21 expressed in COS7 cells incubated for 1 hr before […] substrate addition by HTRF-based assay; format: cell-based, COS-7
T4 sequence (P08686 whole entry): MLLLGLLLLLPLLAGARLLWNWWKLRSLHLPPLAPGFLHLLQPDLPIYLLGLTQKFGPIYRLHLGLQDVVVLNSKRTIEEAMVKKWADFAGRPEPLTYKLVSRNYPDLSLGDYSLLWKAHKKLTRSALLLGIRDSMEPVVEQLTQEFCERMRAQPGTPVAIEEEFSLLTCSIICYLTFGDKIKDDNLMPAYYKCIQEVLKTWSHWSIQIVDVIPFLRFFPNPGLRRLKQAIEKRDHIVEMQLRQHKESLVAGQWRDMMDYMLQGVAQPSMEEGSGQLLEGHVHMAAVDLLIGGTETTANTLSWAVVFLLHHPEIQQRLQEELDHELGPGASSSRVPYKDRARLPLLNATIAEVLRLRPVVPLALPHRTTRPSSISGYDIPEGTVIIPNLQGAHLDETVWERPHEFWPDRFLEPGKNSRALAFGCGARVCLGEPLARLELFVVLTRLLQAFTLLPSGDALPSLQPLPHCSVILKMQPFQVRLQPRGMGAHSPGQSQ

[10] = Plasma clearance in rhesus monkey at 1 mg/kg, po or 0.5 mg/kg, iv by LC-MS/MS method; format: ADME, organism-based, Macaca mulatta
[11] = Oral bioavailability in Sprague-Dawley rat at 2 mg/kg by LC-MS/MS method; format: ADME, organism-based; conditions: in vivo; procedure, shortened: as §1
[12] = target: Cytochrome P450 2D6 (Homo sapiens, UniProt P10635); experiment: Inhibition of CYP2D6 (unknown origin); format: ADME
Chain of Cytochrome P450 2D6 (P10635 whole entry): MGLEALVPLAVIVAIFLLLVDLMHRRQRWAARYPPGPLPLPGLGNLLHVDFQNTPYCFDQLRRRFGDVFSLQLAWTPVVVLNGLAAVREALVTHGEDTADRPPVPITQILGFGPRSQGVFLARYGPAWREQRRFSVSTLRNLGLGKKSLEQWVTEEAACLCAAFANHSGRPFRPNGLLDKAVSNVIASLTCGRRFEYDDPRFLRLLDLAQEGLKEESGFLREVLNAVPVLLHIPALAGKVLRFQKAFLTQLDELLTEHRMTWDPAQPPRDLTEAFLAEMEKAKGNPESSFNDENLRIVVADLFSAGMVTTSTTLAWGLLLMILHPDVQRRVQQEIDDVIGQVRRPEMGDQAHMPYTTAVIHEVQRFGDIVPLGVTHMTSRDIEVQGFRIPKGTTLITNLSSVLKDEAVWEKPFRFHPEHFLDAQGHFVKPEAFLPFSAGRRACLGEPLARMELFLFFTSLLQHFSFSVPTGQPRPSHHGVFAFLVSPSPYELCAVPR

[13] = Fraction unbound in rat plasma at […] incubated for 4 hrs by equilibrium dialysis and LC/MS method; format: ADME, cell-free
[14] = test system: Rhesus monkey; experiment: Dose normalized AUC in rhesus monkey at 1 mg/kg, po or 0.5 mg/kg, iv by LC-MS/MS method; format: ADME, organism-based, Macaca mulatta; conditions: in vivo
[15] = Plasma clearance in Sprague-Dawley rat at 2 mg/kg, po or 1 mg/kg, iv by LC-MS/MS method; format: ADME, organism-based; procedure, shortened: as §1
[16] = Intrinsic clearance in rat liver microsomes at […] incubated for 10 mins before NADPH addition by LC/MS method; format: ADME; conditions: read-out: CLH

CLint scaled [1]	AUC/dose [2]	IC50 [3]	IC50 [4]	fraction unbound at 4 h [5]	bioavailability [6]	inhibition (INH) [7]	IC50 [8]	IC50 [9]	clearance [10]	bioavailability [11]	inhibition (INH) [12]	fraction unbound at 4 h [13]	AUC/dose [14]	clearance [15]	CLint scaled [16]	SMILES
< 20 mL/min/kg	2.1 µM·kg·h/mg	> 50 µM	> 10 µM	0.23	53%	Not Active	4.51 µM	> 10 µM	10 mL/min/kg	86%	Not Active	0.14	3.07 µM·kg·h/mg	37 mL/min/kg	< 20 mL/min/kg	Fc1cncc(-c2nc3cc(F)c(F)cc3n2C2CC2)c1
22 mL/min/kg	4.32 µM·kg·h/mg	> 50 µM	> 10 µM	0.07	15%	Not Active	1.02 µM	> 10 µM	5 mL/min/kg	76%	Not Active	0.13	1.53 µM·kg·h/mg	10 mL/min/kg	< 20 mL/min/kg	CC(C)(O)c1cncc(-c2nc3ccc(F)cc3n2C2CC2)c1 [MSD-CYP11B2]
